According to PubChem BioAssay AID743208 (The Scripps Research Institute Molecular Screening Center, 2013):
Screen size: about 2,100 compounds; about 30 (1%) were called active.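 How the source made its calls: active means inhibition above about 20% chosen separately for each screening run (limit read from the data); inactive means the rest.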 The list is a sample of the results.

Each molecule was assayed against Disintegrin and metalloproteinase domain-containing protein 10 (Homo sapiens) (UniProt O14672) (assay: human ADAM10 inhibitors, confirmation, biochemical, QFRET, triplicate (AID 743208;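 further: 0% = DMSO wells and 100% = marimastat wells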)). Conditions: ADAM10 QFRET peptide cleavage, EDANS fluorescence; at 6.95 µM; stronger effect = higher value.
How it was run: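 Assay system: human ADAM10 protease with quenched EDANS/DABCYL DM2 peptide / Input: ADAM10 at 20 nM (2X solution) / Dosing: 6.95 µM single dose / Incubation: compound-enzyme preincubation 30 min, then 3 h substrate reaction, both 25 °C / Technique: FRET fluorescence, ex 359 nm, em 460 nm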

Chain of Disintegrin and metalloproteinase domain-containing protein 10 (Homo sapiens) (O14672 214-748 limits assumed): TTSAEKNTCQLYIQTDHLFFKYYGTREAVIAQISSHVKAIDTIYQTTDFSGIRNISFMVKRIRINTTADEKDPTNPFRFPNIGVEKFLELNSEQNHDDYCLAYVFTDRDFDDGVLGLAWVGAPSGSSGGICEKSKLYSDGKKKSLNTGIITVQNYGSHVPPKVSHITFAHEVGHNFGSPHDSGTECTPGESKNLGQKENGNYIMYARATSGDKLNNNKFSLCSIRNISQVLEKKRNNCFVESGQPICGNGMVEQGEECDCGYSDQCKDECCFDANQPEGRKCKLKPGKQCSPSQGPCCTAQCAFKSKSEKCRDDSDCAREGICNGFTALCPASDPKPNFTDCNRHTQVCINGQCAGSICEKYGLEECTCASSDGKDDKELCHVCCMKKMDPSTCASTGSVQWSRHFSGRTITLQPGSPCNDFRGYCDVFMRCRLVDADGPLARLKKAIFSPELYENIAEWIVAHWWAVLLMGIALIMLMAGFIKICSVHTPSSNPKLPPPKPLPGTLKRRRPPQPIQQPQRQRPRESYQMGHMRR

inhibition, inactive:
COc1cc(Cl)c(S(=O)(=O)N2CCN(Cc3ccc4c(c3)OCO4)CC2)cc1Cl 3.51%
O=C(/C=C/c1ccc(F)cc1)NC(=S)NNC(=O)c1cccnc1 0.49%
O=C(CC(O)(C(F)(F)F)C(F)(F)F)Nc1ccc(Cl)c(Cl)c1 2.03%
CCOc1ccc(N2C(=O)CC(N(CCc3ccc(OC)c(OC)c3)C(=S)Nc3ccccc3)C2=O)cc1 (stereo unspecified) 0.13%
CC(C)(C)OC(=O)CNC(=O)c1[nH]cnc1C(=O)N[C@@H](Cc1ccccc1)C(=O)OCc1ccccc1 6.97%
COc1cccc(C2CC(c3ccccc3)=NN2S(=O)(=O)c2ccccc2)c1OC (stereo unspecified) 4.77%
Cc1cc(C)cc(NC(=S)NCCc2c[nH]c3ccccc23)c1 2.41%
COc1ccc(NS(=O)(=O)c2ccc(C)c(C(=O)NNC(=O)c3csc(N4CCOCC4)n3)c2)cc1 2.95%
CCC1(C)Cc2c(sc3nnn(CC(=O)Nc4ccc(Cl)cc4)c(=O)c23)CO1 (stereo unspecified) 6.24%
O=C(CSC1=NCCS1)Nc1nc(-c2ccccc2)cs1 0.24%
COc1ccc(C(N)c2csc(NC(=O)Nc3cccc(C(F)(F)F)c3)n2)cc1 (stereo unspecified) 3.14%
O=C1NC(Nc2nc3ccccc3s2)(C(F)(F)F)C(=O)N1C1CCCCC1 (stereo unspecified) 3.12%
Cc1cc(C)cc(NC(=O)CSCc2cnn(-c3ccccc3)c2-n2cccc2)c1 7.84%
Cc1ccc(OCc2nnc(SC/C=C/c3ccccc3)n2Cc2ccco2)cc1 5.61%
CC(C)(C)N1C(=O)[C@H]2[C@@H](c3ccc(Br)cc3)N3C(=O)N(c4cccc(Cl)c4)C(=O)[C@@]3(C)[C@H]2C1=O 2.62%
O=C(Nc1cccc(S(=O)(=O)Nc2ccc(Cl)cc2)c1)c1ccc2c(c1)OCCO2 8.03%
O=C(NCc1ccccc1)c1onc(CSc2nc3ccccc3[nH]2)c1C(=O)NCc1ccccc1 5.46%
CC(C)Oc1ccc(CC(=O)NNC(=S)Nc2ccc(Br)cc2)cc1 3.54%
COC(=O)C1NN=C(C(=O)c2ccc(Br)cc2)C1c1cccc(Br)c1 (stereo unspecified) 3.07%
COc1ccc(C(=O)NNC(=S)NC(=O)c2ccccc2)cc1 0.52%
COc1ccc([C@H]2CC(=O)C=C(c3ccc(OC(F)(F)F)cc3)C2)cc1OC 1.68%
COc1cc(/C=C2/SC(=S)N(Cc3ccccc3)C2=O)cc(OC)c1O 7.56%
O=C(Oc1cccc(N2C(=O)C3C4c5ccccc5C(c5ccccc54)C3C2=O)c1)c1ccco1 (stereo unspecified) 3.26%
CC1(C)C=Cc2c(ccc3c2OC[C@@H](c2ccc(O)cc2O)C3)O1 9.96%
CCOc1cc(/C=N/NC(=O)c2cc(-c3ccccc3)nc3ccccc23)ccc1O 9.93%
C=C(C)COc1ccc(-c2n[nH]c(C)c2-c2ccccc2)c(O)c1 5.81%
Cc1cccc(CCNS(=O)(=O)c2ccc(S(=O)(=O)NC3CCCC3)cc2)c1 0.65%
Cc1ccccc1-n1c(SCC(=O)Nc2cccc3ccccc23)nc(O)cc1=O -0.12%
COc1ccccc1CC1(C)C(=O)Nc2ccc(OC(F)(F)F)cc21 (stereo unspecified) 0.74%
O=C(OCc1ccc(-c2ccccc2)cc1)c1cccc(O)c1 12.8%
O=S(=O)(c1cccc(S(=O)(=O)N2CCC(n3nnc4ccccc43)CC2)c1)N1CCCCC1 0.35%
COc1cccc(NC(=O)CN2CCN(c3nc(-c4cccc(OC)c4)cs3)CC2)c1 8.73%
C=CCC[C@@H](Cc1ccc(F)cc1)C(=O)O[C@H](CNC(=O)[C@H](CC=C)CC(=O)N(CCO)Cc1ccccc1)c1ccccc1 11.4%
COc1cccc(NC(=O)C2C(c3ccccc3)C2(Cl)Cl)c1 (stereo unspecified) 5.98%
CCOc1cc(NC(=O)c2ccccc2C(=O)O)c(OCC)cc1NC(=O)c1ccccc1F 3.74%
O=C(Cc1ccc(Cl)c(Cl)c1)Nc1ccc(SC(F)F)cc1 7.73%
COc1cccc(CC2(CO)CCCN(Cc3ccc(OC(F)F)cc3)C2)c1 (stereo unspecified) -1.93%
Cc1cc(O)ccc1-c1cc(C(=O)NCc2cc(C(F)(F)F)cc(C(F)(F)F)c2)[nH]n1 1.37%
Cn1nc(C(F)(F)F)c(C(=O)Nc2cccc(C(F)(F)F)c2)c1SCc1ccc(Cl)cc1 7.28%
CCC(C)(C)c1ccc(Oc2ccc(NC(=O)COC(=O)C3=COCCO3)cc2)cc1 9.01%
Cc1[nH]c2ccccc2c1C(=O)COC(=O)c1c(-c2ccccc2)noc1C 3.43%
Cn1c(CNc2nc(-c3ccccc3)cs2)nnc1SCC(=O)c1ccccc1 0.21%
COc1cc(/C=N/n2c(C)n[nH]c2=S)ccc1OCc1ccccc1 -0.86%
COc1ccc(C(CCN(Cc2ccc(OC)c(OC)c2)C(=O)CCl)c2ccccc2)cc1 (stereo unspecified) 2.71%
O=S(=O)(c1ccccc1)N(Cc1cccc(F)c1)c1ccccc1 3.92%
Cc1ccc(N(NC(=O)C(C)(C)O)C(=O)c2ccccc2)cc1C 0.68%
Cc1ccc(C)c(NC(=S)NNC(=O)c2csc(C)c2)c1 3.38%
Cc1ccc(/C=N/NC(=O)CSc2nc3ccccc3o2)cc1 0.27%
COc1ccc(OCCCn2cccc2/C=C2/C(=N)N3OC(C)=CC3=NC2=O)cc1 1.45%
COc1ccc(C(=O)NN2C(=O)C3C(c4ccccc4)C=CC(c4ccccc4)C3C2=O)cc1 (stereo unspecified) 6.22%
COc1ccc(S(=O)(=O)N2CCN(C(C)C(=O)Nc3ccc(C(C)C)cc3)CC2)cc1 (stereo unspecified) 4.39%
COc1ccc(C2CC(c3ccccc3)=NN2C(=O)COC(=O)COc2ccccc2)cc1 (stereo unspecified) 8.14%
O=C(CSCc1ccc(Br)cc1)Nc1ccc(S(=O)(=O)N2CCCCCC2)cc1 7.76%
Cc1cnc(C(=O)OCc2c(C)cc(C(C)(C)C)cc2C)cn1 0.57%
Cc1cc(Nc2ccccc2)n(C(=O)c2ccc(N)cc2)n1 2.25%
CCCCCc1c(-c2ccc(OC)c(OC)c2)ncn1CCc1ccccc1OC 5.03%
O=C(CC1SC(=Nc2ccccc2)N(Cc2ccccn2)C1=O)Nc1cccc(Cl)c1 (stereo unspecified) 7.51%
CC(C)(C)c1ccc(S(=O)(=O)NCC2CCN(C(=O)C(=O)c3cc4ccccc4o3)CC2)cc1 6.76%
CCCC(=O)n1nc(NCc2ccc(OC)cc2)nc1NCc1ccc(OC)cc1 9.12%
O=C1[C@H]2[C@@H](c3ccc(F)cc3)N3C(=O)N(c4ccc(C(F)(F)F)cc4)C(=O)[C@@]3(Cc3ccccc3)[C@H]2C(=O)N1C1CCCCC1 8.51%
CN(C)S(=O)(=O)c1cccc(NC(=O)COC(=O)C2(c3ccccc3F)CCCC2)c1 2.23%
O=C(NC(Cc1c[nH]c2ccccc12)C(=O)N/N=C/c1ccc(Br)cc1)c1cccs1 (stereo unspecified) 9.54%
S=c1[nH]cc(-c2ccc(Cl)cc2)n1-c1ccccc1 1.28%
COC(=O)[C@@]12C[C@@H](CC(=O)NCCCCc3ccccc3)C(=O)N(CCc3ccc(OC)c(OC)c3)C1=CCC(C)(C)C2 5.78%
O=C(COC(=O)CCCSc1nc2ccccc2[nH]1)Nc1ccc(Oc2ccccc2)cc1 10.7%
COc1ccc([C@@H]2[C@@H]3C(=O)N(C(C)(C)C)C(=O)[C@@H]3[C@]3(Cc4ccccc4)C(=O)N(c4cccc(Br)c4)C(=O)N23)cc1 5.88%
CC1(Cc2cccc(C#N)c2)C(=O)Nc2ccc(-c3cccc(C(F)(F)F)c3)cc21 (stereo unspecified) 10.6%
Cc1ccc(NC(=O)c2nc[nH]c2C(=O)N[C@@H](CCCCNC(=O)OC(C)(C)C)C(=O)OC(C)(C)C)cc1 11.2%
O=Cc1cn(CCOc2ccc(F)cc2)c2ccccc12 2.15%
CCOc1ccc(Nc2oc(Cc3ccccc3)nc2C#N)cc1 1.49%
N/C(Cc1ccc([N+](=O)[O-])cc1)=N\OC(=O)COc1ccc2ccccc2c1 3.81%
CC(C)(C)OC(=O)N1CCC(NC(=O)c2[nH]cnc2C(=O)N[C@@H](Cc2ccccc2)C(=O)OCc2ccccc2)CC1 9.68%
Cc1cc(C)cc(NS(=O)(=O)c2ccc(Oc3ncc(C(F)(F)F)cc3Cl)cc2)c1 10.8%
Cc1ccc(S(=O)(=O)N2CCN(C(=O)COC(=O)c3c(C)cc(C)cc3C)CC2)c(C)c1 5.29%
Cc1ccc(S(=O)(=O)N(CC(=O)Nc2cccnc2)c2ccc(Br)cc2)cc1 2.78%
COc1ccc(Cl)cc1NC(=O)CN(C)C(=O)CCCc1c[nH]c2ccccc12 3.45%
O=C(NCCc1ccc(Cl)cc1Cl)c1cc([N+](=O)[O-])c[nH]c1=O 0%
C=CC[C@H](CC(=O)N(CCO)Cc1ccccc1)C(=O)N[C@@H](COC(=O)[C@@H](CC=C)Cc1ccc(F)cc1)Cc1ccccc1 8.13%
COc1cc(C2CC(=O)N3CN(Cc4ccccc4)CSC3=C2C#N)ccc1OCc1ccccc1 (stereo unspecified) 5.28%
CC(N=Cc1nc(-c2ccccc2)oc1O)c1ccccc1 (stereo unspecified) 2.54%
C=CCC[C@@H](Cc1ccc(F)cc1)C(=O)OC[C@H](Cc1c[nH]c2ccccc12)NC(=O)[C@@H](CC=C)CC(=O)N(CCO)Cc1ccccc1 10.1%
COc1ccc(Cl)cc1NC(=O)COC(=O)C(CC(C)C)N1C(=O)C2CC=CCC2C1=O (stereo unspecified) 2.32%
Cc1cccc(C2c3[nH]c4ccccc4c3CCN2C(=O)c2cc(-c3cccn3C)n[nH]2)n1 (stereo unspecified) 6.14%
N#Cc1nc(Cc2cccc3ccccc23)oc1NCc1ccc2c(c1)OCO2 6.72%
C#CCN(C[C@H]1[C@H](OC(=O)NC2CCCC2)[C@H](OC(=O)NC2CCCC2)C[C@H]2C(=O)N(c3ccccc3)C(=O)[C@@H]12)S(=O)(=O)c1ccc(C)cc1 2.92%
Cc1ccc(NS(=O)(=O)c2ccc(C)c(NC(=O)COc3ccc4ccccc4c3)c2)c(C)c1 9.74%
O=C(CNC(=O)c1ccc(Cl)cc1Cl)NCC(=O)Nc1ccccc1N1CCOCC1 0.46%
CCOc1ccc(Br)cc1S(=O)(=O)Nc1ccc(C(=O)OC(C)C(=O)N(C)c2ccccc2)cc1 (stereo unspecified) 9.44%
CCC(C(=O)OCC(=O)Nc1ccccc1-c1ccccc1)c1ccccc1 (stereo unspecified) 2.14%
Cc1csc(NC(=S)Nc2cccc(Cl)c2)n1 7.9%
CC(C)Oc1cc(F)ccc1-c1cc(C(=O)Nc2cccc(Cl)c2)[nH]n1 9.22%
c1ccc2c(CCN3CCNC[C@H]3Cc3cccc4ccccc34)cccc2c1 5.45%
COc1cc(/C=N/O)cc(Br)c1OS(=O)(=O)c1ccc(C)cc1 2.32%
O=C1[C@H]2[C@@H](c3ccc(C(F)(F)F)cc3)N[C@]3(CCCN(Cc4ccc(Br)cc4)C3=O)[C@H]2C(=O)N1Cc1ccccc1 6.04%
CC(C)(C)c1ccc(C(=O)Nc2cc(Cl)c(Br)cc2C(=O)O)cc1 3.89%
CC(C)C(=O)Nc1cccc(NC(=S)NC(=O)C(c2ccccc2)c2ccccc2)c1 7.37%
